Substitutions are numbered along the chain they refer to.
Legend:
[1] = Fasting plasma concentrations in healthy volunteers by SLCO1B1 genotype; details: for Plasma concentration, ratio to control (95% CI) / Plasma concentration, geometric mean (95% CI): fasting, adjusted for sex; for Mean fasting plasma concentration, lower in women than in men: women vs men, 356 healthy volunteers
OAT2 = biological target: T1, OAT2 (Homo sapiens, UniProt Q9Y694); assay: Uptake into transporter-transfected vs wild-type HEK293 cells; assay type: in vitro ADME; details: cyclic guanosine monophosphate 0.5 µM, two to four minutes
T1 sequence (Q9Y694 1-548): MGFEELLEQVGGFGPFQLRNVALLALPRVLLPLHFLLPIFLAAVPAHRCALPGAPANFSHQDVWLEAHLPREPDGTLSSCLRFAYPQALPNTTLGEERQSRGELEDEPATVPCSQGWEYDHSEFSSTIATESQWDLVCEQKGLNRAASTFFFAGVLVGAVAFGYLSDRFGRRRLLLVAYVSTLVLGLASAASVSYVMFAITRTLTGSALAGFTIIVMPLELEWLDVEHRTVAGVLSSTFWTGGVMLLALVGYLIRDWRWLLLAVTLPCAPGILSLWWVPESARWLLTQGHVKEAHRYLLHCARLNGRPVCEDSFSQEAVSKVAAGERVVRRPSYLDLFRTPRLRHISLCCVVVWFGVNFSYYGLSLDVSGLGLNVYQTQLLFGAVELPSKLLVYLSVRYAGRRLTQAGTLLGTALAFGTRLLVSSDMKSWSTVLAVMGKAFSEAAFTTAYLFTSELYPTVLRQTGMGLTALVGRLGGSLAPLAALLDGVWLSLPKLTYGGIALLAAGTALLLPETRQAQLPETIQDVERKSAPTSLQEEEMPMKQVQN
Procedure, shortened: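 Transfected HEK293 lines were OAT2 and OCT1, each run against wild-type cells, seeded on poly-D-lysine plates. Culture was 48 h at 37°C in DMEM with 10% FBS plus 1% gentamycin, 1% sodium pyruvate and 50 µg/mL hygromycin B. Probes were cyclic GMP 0.5 µM (OAT2) and metformin 20 µM (OCT1), over 2–4 min; test compound was 1 µM for 2 min. After four ice-cold washes and methanol lysis, the uptake ratio versus wild-type and the ratio of ratios were derived; n=3 in one experiment.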

OATP1B1*1A = biological target: T2, OATP1B1*1A (Homo sapiens, UniProt Q9Y6L6); assay: Uptake into transporter-transfected vs wild-type HEK293 cells; assay type: in vitro ADME; details: experiment 3, substrate 1 µM, 2 minutes
T2 sequence (Q9Y6L6 1-691): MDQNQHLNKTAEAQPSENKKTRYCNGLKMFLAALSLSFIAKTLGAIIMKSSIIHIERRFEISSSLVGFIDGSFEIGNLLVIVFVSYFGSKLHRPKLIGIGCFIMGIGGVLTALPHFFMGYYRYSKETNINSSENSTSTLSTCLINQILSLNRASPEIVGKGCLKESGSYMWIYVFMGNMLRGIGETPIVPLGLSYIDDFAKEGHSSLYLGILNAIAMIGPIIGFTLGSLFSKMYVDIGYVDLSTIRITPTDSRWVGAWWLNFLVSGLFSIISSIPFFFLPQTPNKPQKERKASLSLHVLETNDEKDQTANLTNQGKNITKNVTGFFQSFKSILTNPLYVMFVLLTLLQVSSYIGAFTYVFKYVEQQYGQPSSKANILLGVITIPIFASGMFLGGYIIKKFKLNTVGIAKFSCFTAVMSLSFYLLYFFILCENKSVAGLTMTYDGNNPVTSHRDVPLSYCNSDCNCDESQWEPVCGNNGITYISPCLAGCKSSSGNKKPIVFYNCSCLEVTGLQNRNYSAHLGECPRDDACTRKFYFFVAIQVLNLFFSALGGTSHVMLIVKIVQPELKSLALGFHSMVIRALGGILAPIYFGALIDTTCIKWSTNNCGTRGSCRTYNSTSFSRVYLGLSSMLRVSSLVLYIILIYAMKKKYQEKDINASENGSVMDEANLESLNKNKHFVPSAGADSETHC
Procedure, shortened: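 HEK293 cells stably transfected with OATP1B1*1A, OATP1B3 or OATP2B1, plus wild-type cells, were seeded on poly-D-lysine plates. Culture was 48 h at 37°C in DMEM with 10% FBS, pyruvate, nonessential amino acids and GlutaMAX. Test compound was 1 µM for 2 min; rosuvastatin probe was 1 µM over 2–4 min. Cells were washed four times in ice-cold buffer and lysed in methanol with internal standard. Readouts were uptake ratio versus wild-type and glucuronide/probe ratio of ratios; mean ± SD, n=3 in one experiment.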

OATP1B1*5 = biological target: T3, OATP1B1*5 (Homo sapiens, UniProt Q9Y6L6, V174A); assay: Uptake into OATP1B1 variant-transfected vs wild-type HEK293 cells; assay type: in vitro ADME; details: for Uptake ratio (vs. wild‐type HEK293 cells): 2 minutes
T3 sequence (Q9Y6L6 1-691 V174A): T2 sequence (Q9Y6L6 1-691) with V174A
Procedure, shortened: (§1)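 HEK293 cells stably expressing an OATP1B1 variant, alongside wild-type HEK293, were seeded at 0.5–1.2 × 10⁵ cells/well on poly-D-lysine plates. They grew 48 h at 37°C and 5% CO₂ in DMEM with 10% FBS, 1% pyruvate, nonessential amino acids and GlutaMAX. Substrate was 1 µM (0.5 µM where footnoted) for 2 min, then four ice-cold buffer washes and methanol lysis with internal standard. Uptake ratio (transfected/wild-type) is expressed as % of OATP1B1*14 in the same experiment; n=3 determinations.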

OATP1B1*15 = biological target: T4, OATP1B1*15 (Homo sapiens, UniProt Q9Y6L6, N130D/V174A); assay: as above; assay type: in vitro ADME; details: for Uptake ratio (vs. wild‐type HEK293 cells): 2 minutes
T4 sequence (Q9Y6L6 1-691 N130D/V174A): T2 sequence (Q9Y6L6 1-691) with N130D, V174A
Procedure, shortened: as §1

OATP1B1*14 = biological target: T5, OATP1B1*14 (Homo sapiens, UniProt Q9Y6L6, N130D/P155T); assay: Uptake into OATP1B1 variant-transfected vs wild-type HEK293 cells; assay type: in vitro ADME; details: substrate 1 µM; for Uptake ratio as percentage of OATP1B1*14 in the same experiment: OATP1B1*14 (reference); for Uptake ratio (vs. wild‐type HEK293 cells): OATP1B1*14, 2 minutes
T5 sequence (Q9Y6L6 1-691 N130D/P155T): T2 sequence (Q9Y6L6 1-691) with N130D, P155T

[2] = SLCO1B1 c.521 C/C genotype (n = 13)
[3] = SLCO1B1 c.521 T/C genotype (n = 113)
[4] = SLCO1B1 c.521 T/T genotype (control; n = 230)

C[C@H](CCC(=O)NCC(=O)O)[C@H]1CC[C@H]2[C@@H]3CC[C@@H]4C[C@H](O)CC[C@]4(C)[C@H]3C[C@H](O)[C@]12C [GDCA, glycodeoxycholate]
Plasma concentration, ratio to control (95% CI) ([1]; C/C genotype (n = 13) vs T/T): 1.16 (0.675, 1.98) | Plasma concentration, geometric mean (95% CI) [1, 2]: 141 (83.3, 237) ng/mL | Plasma concentration, geometric mean (95% CI) [1, 3]: 124 (104, 149) ng/mL | Plasma concentration, geometric mean (95% CI) [1, 4]: 122 (107, 138) ng/mL | Plasma concentration, ratio to control (95% CI) ([1]; T/C genotype (n = 113) vs T/T): 1.02 (0.822, 1.27) | Mean fasting plasma concentration, lower in women than in men [1]: ~ 20%

C[C@H](CCC(=O)NCC(=O)O)[C@H]1CC[C@H]2[C@@H]3[C@H](O)C[C@@H]4C[C@H](O)CC[C@]4(C)[C@H]3CC[C@]12C [GCDCA, Glycochenodeoxycholate]
Plasma concentration, ratio to control (95% CI) ([1]; C/C genotype (n = 13) vs T/T): 1.35 (0.865, 2.11) | Plasma concentration, geometric mean (95% CI) [1, 2]: 567 (367, 876) ng/mL | Plasma concentration, geometric mean (95% CI) [1, 3]: 378 (326, 438) ng/mL | Plasma concentration, geometric mean (95% CI) [1, 4]: 419 (378, 465) ng/mL | Plasma concentration, ratio to control (95% CI) ([1]; T/C genotype (n = 113) vs T/T): 0.900 (0.751, 1.08) | Mean fasting plasma concentration, lower in women than in men [1]: ~ 20%

Nc1nc2c(ncn2[C@@H]2O[C@@H]3COP(=O)(O)O[C@H]3[C@H]2O)c(=O)[nH]1 [cyclic guanosine monophosphate]
Uptake ratio (vs. wild‐type HEK293 cells), probe (OAT2): 23.6 ± 0.58

CC(C)n1c(/C=C/C(O)CC(O)CC(=O)O)c(-c2ccc(F)cc2)c2ccccc21 (stereo not drawn) [Fluvastatin, fluvastatin]
Uptake ratio (vs. wild‐type HEK293 cells) (OATP1B1*1A): 2.7 ± 0.1 | Uptake ratio as percentage of OATP1B1*14 in the same experiment (OATP1B1*5; experiment 1, substrate 1 µM): 56% | Uptake ratio (vs. wild‐type HEK293 cells) (OATP1B1*5; experiment 1, substrate 1 µM): 1.8 ± 0.2 | Uptake ratio as percentage of OATP1B1*14 in the same experiment (OATP1B1*5; experiment 2, substrate 1 µM): 61% | Uptake ratio (vs. wild‐type HEK293 cells) (OATP1B1*5; experiment 2, substrate 1 µM): 1.9 ± 0.1 | Uptake ratio as percentage of OATP1B1*14 in the same experiment (OATP1B1*15; experiment 1, substrate 1 µM): 47% | Uptake ratio (vs. wild‐type HEK293 cells) (OATP1B1*15; experiment 1, substrate 1 µM): 1.5 ± 0.1 | Uptake ratio as percentage of OATP1B1*14 in the same experiment (OATP1B1*15; experiment 2, substrate 1 µM): 48% | Uptake ratio (vs. wild‐type HEK293 cells) (OATP1B1*15; experiment 2, substrate 1 µM): 1.5 ± 0.1 | Uptake ratio as percentage of OATP1B1*14 in the same experiment (OATP1B1*14; experiment 1): 100% | Uptake ratio as percentage of OATP1B1*14 in the same experiment (OATP1B1*14; experiment 2): 100% | Uptake ratio (vs. wild‐type HEK293 cells) (OATP1B1*14; experiment 1): 3.2 ± 0.1 | Uptake ratio (vs. wild‐type HEK293 cells) (OATP1B1*14; experiment 2): 3.1 ± 0.1 | Uptake ratio (vs. wild‐type HEK293 cells) (OATP1B1*14; experiment 3): 4.4 ± 0.1
